The target of data set [1] is T1, Renin (Homo sapiens, UniProt P00797).
T1 sequence (P00797 whole entry): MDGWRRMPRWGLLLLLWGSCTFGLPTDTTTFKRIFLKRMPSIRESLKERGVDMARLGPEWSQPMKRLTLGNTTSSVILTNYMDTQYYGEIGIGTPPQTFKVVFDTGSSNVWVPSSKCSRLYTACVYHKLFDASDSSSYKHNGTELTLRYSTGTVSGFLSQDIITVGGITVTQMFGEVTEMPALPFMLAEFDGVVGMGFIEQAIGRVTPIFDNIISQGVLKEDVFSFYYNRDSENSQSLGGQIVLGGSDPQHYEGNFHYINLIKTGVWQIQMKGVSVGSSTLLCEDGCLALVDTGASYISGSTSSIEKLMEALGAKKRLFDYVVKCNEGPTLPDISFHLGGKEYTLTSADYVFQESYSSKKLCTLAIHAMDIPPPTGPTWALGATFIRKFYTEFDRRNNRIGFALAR
The data set is described as follows: In vitro potency against plasma renin at a pH of 7.4. The class given is cell-free. Put shortly:
(§1)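 Human renin, either purified enzyme or renin in plasma, was assayed at the stated pH. Inhibition was reported as IC50 in nM.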

Data set [2] concerns the target T1, Renin. The data set is described as follows: In vitro potency against plasma renin at a pH of 6.0. The class given is cell-free. Summed up:
as §1

Data set [3] has as its target T1, Renin. Nature of the data set: In vitro potency against purified renin at a pH of 7.4. Put shortly:
as §1

Data set [4] has as its target T1, Renin. The data set is described as follows: In vitro potency against purified renin at a pH of 6.0. Put shortly: as §1
Data set [5] is described as follows: Bioavailability in monkey (dose 10 mg/kg i.d. or 0.3 mg/kg i.v.). The class given is ADME, organism-based. The conditions noted are these: primates, in vivo, iv. Summed up:
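Male cynomolgus monkeys (3–5 kg), salt-depleted, fasted overnight, pentobarbital-anesthetized (15 mg/kg bolus, then 0.10 mg kg⁻¹ min⁻¹ infusion). Compound given as HCl salt solution, either iv via a leg vein or id by catheter into the proximal duodenum after laparotomy; one dose per monkey. Serial plasma levels were measured by HPLC or bioassay, and AUC was fitted to a biexponential decay. Bioavailability = dose-corrected AUC(id)/AUC(iv) × 100.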

Molecules are shown by their SMILES.

Usually IC50 stands for the concentration needed to halve the response being measured. Turning to `CCCC[C@H](O[C@@H](Cc1ccccc1)C(=O)N1CCC(OCOC)CC1)C(=O)N[C@@H](CC1CCCCC1)[C@@H](O)[C@@H](O)CC(C)C`, the half-maximal inhibitory concentration (IC50) was found to be 13 nM against Renin [1], 3 nM at Renin [2], 3.2 nM at Renin [3] and 1 nM on Renin [4].
For the compound `CCNC(=O)[C@H](Cc1ccccc1)O[C@@H](C)C(=O)N[C@@H](CC1CCCCC1)[C@@H](O)[C@@H](O)CC(C)C`, the 50% inhibitory concentration (IC50) at Renin [4] was 130 nM.
One may read the bioavailability as dose-corrected exposure relative to a reference, in per cent. For `CCCCNC(=O)[C@@H](C[C@H](O)[C@H](CC1CCCCC1)NC(=O)[C@H](CCCC)N[C@@H](Cc1ccccc1)C(=O)N1CCC(OCOC)CC1)C(C)C`, the half-inhibitory concentration (IC50) at Renin [1] was found to be 8.7 nM; against Renin [4], 0.9 nM. This compound gave a bioavailability in data set [5] of 7.1%.
Regarding `CCCCNC(=O)[C@@H](C[C@H](O)[C@H](CC1CCCCC1)NC(=O)[C@H](CCCC)O[C@@H](Cc1ccccc1)C(=O)N1CCC(OCOC)CC1)C(C)C`, the IC50 on Renin [1] worked out at 8.2 nM; against Renin [4] it was 1.2 nM.
The compound `CCCC[C@H](O[C@@H](Cc1ccccc1)C(=O)N1CCC(OCS(C)(=O)=O)CC1)C(=O)N[C@@H](CC1CCCCC1)[C@@H](O)[C@@H](O)CC(C)C` returned an IC50 against Renin [4] of 780 nM.
On the same count and under the same terms, the value for `CCCC[C@@H](N[C@@H](Cc1ccccc1)C(=O)N1CCOCC1)C(=O)N[C@@H](CC1CCCCC1)[C@@H](O)[C@@H](O)CC(C)C` was 750 nM; that for `CCCC[C@H](O[C@@H](Cc1ccccc1)C(=O)N1CCC(OC[S+](C)[O-])CC1)C(=O)N[C@@H](CC1CCCCC1)[C@@H](O)[C@@H](O)CC(C)C` (some centres undefined) was 770 nM; that for `CC(C)C[C@H](N[C@@H](Cc1ccccc1)C(=O)OC(C)(C)C)C(=O)N[C@@H](CC1CCCCC1)[C@@H](O)[C@@H](O)CC(C)C` was 340 nM.
On the same count and under the same terms, under `CCOC(=O)C(CCc1ccccc1)N[C@@H](CC(C)C)C(=O)N[C@@H](CC1CCCCC1)[C@@H](O)[C@@H](O)CC(C)C` (single isomer, unassigned; more polar) stands 160 nM.
Turning to `CCC[C@H](O[C@@H](Cc1ccccc1)C(=O)N1CCC(OCOC)CC1)C(=O)N[C@@H](CC1CCCCC1)[C@@H](O)[C@@H](O)CC(C)C`, the 50% inhibitory concentration (IC50) stood at 31 nM on Renin [1], 3.3 nM on Renin [2], 5.5 nM on Renin [3] and 1.4 nM on Renin [4].
In the case of `CC(C)C[C@@H](N[C@@H](Cc1ccccc1)C(=O)OC(C)(C)C)C(=O)N[C@@H](CC1CCCCC1)[C@@H](O)[C@@H](O)CC(C)C`, the half-inhibitory concentration (IC50) at Renin [4] came out at 2700 nM.
The same measure, in the same setting: the value for `CC(C)C[C@H](O)[C@H](O)[C@H](CC1CCCCC1)NC(=O)C(C)N[C@@H](Cc1ccccc1)C(=O)N1CCOCC1` (single isomer, unassigned; less polar) was 85 nM.
Same read-out and setting: the value for `CCN(CC)C(=O)[C@H](Cc1ccccc1)O[C@@H](C)C(=O)N[C@@H](CC1CCCCC1)[C@@H](O)[C@@H](O)CC(C)C` was over 1000 nM.
`CC(C)C[C@H](O)[C@H](O)[C@H](CC1CCCCC1)NC(=O)C(C)N[C@H](Cc1ccccc1)C(=O)N1CCOCC1` (single isomer, unassigned) registered an IC50 against Renin [4] of 1000 nM.
On to `CCCC[C@H](O[C@@H](Cc1ccccc1)C(=O)N1CCC(CCOC)CC1)C(=O)N[C@@H](CC1CCCCC1)[C@@H](O)[C@@H](O)CC(C)C`, for which the IC50 against Renin [1] was found to be 1300 nM; against Renin [4] it was 18 nM.
At Renin [1], `CC(C)C[C@H](O)[C@H](O)[C@H](CC1CCCCC1)NC(=O)[C@H](C)O[C@@H](Cc1ccccc1)C(=O)N1CCCC1` had an IC50 of 3700 nM.
At Renin [4], `C=CCOC1CCN(C(=O)[C@H](Cc2ccccc2)O[C@@H](CCCC)C(=O)N[C@@H](CC2CCCCC2)[C@@H](O)[C@@H](O)CC(C)C)CC1` came in with an IC50 of 160 nM.
The same measure, in the same setting: the value for `CCCCC1CCN(C(=O)[C@H](Cc2ccccc2)O[C@@H](CCCC)C(=O)N[C@@H](CC2CCCCC2)[C@@H](O)[C@@H](O)CC(C)C)CC1` was 1100 nM.
With `CCCC[C@H](N[C@@H](Cc1ccccc1)C(=O)N1CCOCC1)C(=O)N[C@@H](CC1CCCCC1)[C@@H](O)[C@@H](O)CC(C)C`, the half-maximal inhibitory concentration (IC50) on Renin [1] amounted to 1200 nM; at Renin [4], 13 nM.
With `COCOC1CCN(C(=O)[C@H](Cc2ccccc2)O[C@@H](C)C(=O)N[C@@H](CC2CCCCC2)[C@@H](O)[C@@H](O)CC(C)C)CC1`, the IC50 is 340 nM against Renin [1], 27 nM against Renin [2] and 7 nM on Renin [3].
For `CC(C)C[C@H](O)[C@H](O)[C@H](CC1CCCCC1)NC(=O)C(C)N[C@H](Cc1ccccc1)C(=O)N1CCOCC1` (single isomer, unassigned; less polar), it took 1600 nM to reach half-maximal inhibition on Renin [4] (IC50).
Turning to `CCOC(=O)C(CCc1ccccc1)N[C@@H](C)C(=O)N[C@@H](CC1CCCCC1)[C@@H](O)[C@@H](O)CC(C)C` (single isomer, unassigned; less polar), the IC50 at Renin [4] came to 130 nM.
On the same count and under the same terms, the value for `CCOC(=O)C(CCc1ccccc1)N[C@@H](C)C(=O)N[C@@H](CC1CCCCC1)[C@@H](O)[C@@H](O)CC(C)C` (single isomer, unassigned; more polar) was 150 nM; that for `CC(C)C[C@H](O)[C@H](O)[C@H](CC1CCCCC1)NC(=O)C(C)N[C@@H](Cc1ccccc1)C(=O)N1CCOCC1` (single isomer, unassigned; more polar) was 1000 nM.
Compound `CCOC(=O)C(CCc1ccccc1)N[C@@H](CC(C)C)C(=O)N[C@@H](CC1CCCCC1)[C@@H](O)[C@@H](O)CC(C)C` (stereo in doubt) came in with a half-maximal inhibitory concentration (IC50) against Renin [4] of 240 nM.
On Renin [1], `CC(C)C[C@H](O)[C@H](O)[C@H](CC1CCCCC1)NC(=O)[C@H](C)O[C@@H](Cc1ccccc1)C(=O)N1CCC1` returned a concentration for half-maximal inhibition (IC50) of 1000 nM.
On to `CCCC[C@H](O[C@@H](Cc1ccccc1)C(=O)N1CCC(OCSC)CC1)C(=O)N[C@@H](CC1CCCCC1)[C@@H](O)[C@@H](O)CC(C)C`, for which, at Renin [4], it took 130 nM to reach half-maximal inhibition (IC50).
Same read-out and setting: under `CCCC[C@H](O[C@@H](Cc1ccccc1)C(=O)N1CCC(OCCC)CC1)C(=O)N[C@@H](CC1CCCCC1)[C@@H](O)[C@@H](O)CC(C)C` stands 290 nM; under `CC(C)CC(N[C@@H](CCc1ccccc1)C(=O)OC(C)(C)C)C(=O)N[C@@H](CC1CCCCC1)[C@@H](O)[C@@H](O)CC(C)C` (stereo in doubt; form 2), 1000 nM.
`CCCC[C@H](O[C@@H](Cc1ccccc1)C(=O)N1CCC(SCOC)CC1)C(=O)N[C@@H](CC1CCCCC1)[C@@H](O)[C@@H](O)CC(C)C`: the IC50 on Renin [1] worked out at 120 nM; against Renin [4], 1.8 nM.
In the case of `CCCC[C@H](O[C@@H](Cc1ccccc1)C(=O)N1CCC(OC)CC1)C(=O)N[C@@H](CC1CCCCC1)[C@@H](O)[C@@H](O)CC(C)C`, the IC50 at Renin [4] was 44 nM.
As for `CCCC[C@H](O[C@@H](Cc1ccccc1)C(=O)N1CCOCC1)C(=O)N[C@@H](CC1CCCCC1)[C@@H](O)[C@@H](O)CC(C)C`, the results for the 50% inhibitory concentration (IC50) against Renin [1] and against Renin [4] were 1000 nM and 15 nM, respectively.
For `CCCC[C@H](O[C@@H](Cc1ccccc1)C(=O)N1CCCCC1)C(=O)N[C@@H](CC1CCCCC1)[C@@H](O)[C@@H](O)CC(C)C`, the 50% inhibitory concentration (IC50) at Renin [4] turned out to be 24 nM.
`CC(C)C[C@H](O)[C@H](O)[C@H](CC1CCCCC1)NC(=O)[C@H](C)O[C@@H](Cc1ccccc1)C(=O)N1CCOCC1`: the IC50 was 4300 nM at Renin [1] and 45 nM at Renin [4].
As for `CCCC[C@H](N[C@@H](Cc1ccccc1)C(=O)N1CCC(OCOC)CC1)C(=O)N[C@@H](CC1CCCCC1)[C@@H](O)[C@@H](O)CC(C)C`, the half-maximal inhibitory concentration (IC50) at Renin [1] was found to be 17 nM; at Renin [2] it was 3.9 nM; against Renin [3], 2.8 nM; on Renin [4], 1.1 nM.
In turn, `CCCC[C@H](O[C@@H](Cc1ccccc1)C(=O)N1CCC(O)CC1)C(=O)N[C@@H](CC1CCCCC1)[C@@H](O)[C@@H](O)CC(C)C` yielded an IC50 against Renin [4] of 130 nM.
Take `CC[C@H](O[C@@H](Cc1ccccc1)C(=O)N1CCC(OCOC)CC1)C(=O)N[C@@H](CC1CCCCC1)[C@@H](O)[C@@H](O)CC(C)C`: the half-inhibitory concentration (IC50) was 120 nM on Renin [1], 7.9 nM on Renin [2], 5.4 nM against Renin [3] and 0.9 nM at Renin [4].
As to `CC(C)C[C@H](O)[C@H](O)[C@H](CC1CCCCC1)NC(=O)[C@H](C)O[C@@H](Cc1ccccc1)C(=O)N1CCCCC1`, the half-inhibitory concentration (IC50) against Renin [1] is 8100 nM; against Renin [4] it was 25 nM.
As for `CC(C)CC(N[C@@H](CCc1ccccc1)C(=O)OC(C)(C)C)C(=O)N[C@@H](CC1CCCCC1)[C@@H](O)[C@@H](O)CC(C)C` (stereo in doubt; form 1), the IC50 at Renin [4] was 4000 nM.
As to `CCCC[C@H](N[C@@H](Cc1ccccc1)C(=O)N1CCC(OCCOC)CC1)C(=O)N[C@@H](CC1CCCCC1)[C@@H](O)[C@@H](O)CC(C)C`, the IC50 was found to be 1800 nM against Renin [1] and 31 nM at Renin [4].

Source of the values: ChEMBL document CHEMBL1126032, “Nonpeptide renin inhibitors employing a novel 3-aza(or oxa)-2,4-dialkyl glutaric acid moiety as a P2/P3 amide bond replacement” (J Med Chem, 1992).
